The subject of one experiment is Bacillus thuringiensis. Nature of the experiment: Antimicrobial activity against Bacillus thuringiensis ATCC 39765 assessed as diameter of zone of growth inhibition at 10 ug/6 mm disc incubated for 12 hrs by disc diffusion assay. Type of experiment: functional, organism-based. Summed up: (§1)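 Bacteria grown 10 h at 37 °C in LB broth as seed cultures, then mixed into LB agar to pour plates. Sterile 6 mm filter disks loaded with 5 μL test solution at 2 μg/μL in DMSO; ampicillin disks (5 μg/μL in DMSO) as positive control. Plates incubated 12 h at 37 °C, then diameter of the growth-inhibition zone around each disk recorded.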
In general terms: Agar diffusion results depend on both activity and mobility in agar.

In the next experiment the test system is Staphylococcus aureus. Nature of the experiment: Antimicrobial activity against Staphylococcus aureus ATCC 29213 assessed as diameter of zone of growth inhibition at 10 ug/6 mm disc incubated for 12 hrs by disc diffusion assay. Type of experiment: functional, organism-based. Summed up: as §1
In a further experiment the test system is MCF7. Briefly: Cytotoxicity against human MCF7 cells after 72 hrs BY SRB assay. It counts as functional, cell-based. The following applies: MCF7, 72 h. Summed up:
(§2)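 Cells seeded at 3 × 10^4 cells/mL (180 μL per well) and preincubated 24 h at 37 °C, 5% CO2. Compound added at various concentrations (20 μL), then 72 h further incubation. Fixed with 50% (w/v) TCA, stained 30 min with 0.4% SRB in 1% acetic acid, washed with 1% acetic acid. Dye dissolved in 10 mM Tris base, OD read at 570 nm. Cisplatin as positive control. Triplicate; IC50 by nonlinear curve fitting.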

A further experiment concerns Bacillus subtilis. Nature of the experiment: Antimicrobial activity against Bacillus subtilis ATCC 6633 assessed as diameter of zone of growth inhibition at 10 ug/6 mm disc incubated for 12 hrs by disc diffusion assay. It counts as functional, organism-based. Summed up:
as §1

In a further experiment the test system is NCI-H460. Nature of the experiment: Cytotoxicity against human NCI-H460 cells after 72 hrs BY SRB assay. The following applies: NCI-H460, 72 h. Type of experiment: functional, cell-based. Summed up: as §2
(In general: Sulforhodamine B stains cellular protein and so reports cell mass.)

Another experiment concerns SF-268. Nature of the experiment: Cytotoxicity against human SF268 cells after 72 hrs BY SRB assay. It counts as functional, cell-based. The following applies: SF-268, 72 h. An outline of the steps:
as §2

The source made the active and inactive calls. The rule behind the calls is not given here. A value given as a limit tells only on which side of the number the result lay.

As usually defined, the IC50 is the concentration that gives 50% inhibition. Low values mean greater potency in that assay, high ones weaker potency in that assay. In the case of `CCCCC[C@H](O)c1c(O)cc2c(c1O)C(=O)c1c(cc(O)c(Cl)c1O)C2=O`, the “diameter of the inhibition zone (DIZ)” value in the experiment on Bacillus thuringiensis, in the experiment on Staphylococcus aureus and in the experiment with Bacillus subtilis was “inactive” throughout. Moreover, the IC50 in the experiment on MCF7 is 36.4 µM; with NCI-H460, > 50 µM; in the experiment on SF-268, > 50 µM.

Take `CCCCC[C@H](O)c1c(O)cc2c(c1O)C(=O)c1c(O)cc(OC)cc1C2=O`: the “diameter of the inhibition zone (DIZ)” value in the experiment on Bacillus thuringiensis, in the experiment with Staphylococcus aureus and in the experiment on Bacillus subtilis was “inactive” throughout. For the same compound, the IC50 in the experiment on MCF7, with NCI-H460 and in the experiment on SF-268 was > 50 µM in each case.

`CCCCC[C@H](OCCCC)c1c(O)cc2c(c1O)C(=O)c1c(O)cc(O)cc1C2=O`: the “diameter of the inhibition zone (DIZ)” value in the experiment with Bacillus thuringiensis, in the experiment on Staphylococcus aureus and in the experiment with Bacillus subtilis was “inactive” throughout. Besides, the figures for the IC50 in the experiment on MCF7, in the experiment on NCI-H460 and in the experiment on SF-268 were 40.5 µM, > 50 µM and 47.2 µM, respectively.

For `CCCCC[C@H](O)c1c(O)cc2c(c1O)C(=O)c1c(cc(OC)c(Cl)c1O)C2=O`, the “diameter of the inhibition zone (DIZ)” value in the experiment with Bacillus thuringiensis, in the experiment with Staphylococcus aureus and in the experiment with Bacillus subtilis was “inactive” throughout. Moreover, the IC50 in the experiment with MCF7 was determined as 6.64 µM; in the experiment on NCI-H460 it was 7.42 µM; in the experiment on SF-268 it was 7.11 µM.

For the compound `CCCCC[C@H](OCCCC)c1c(O)cc2c(c1O)C(=O)c1c(cc(O)c(Cl)c1O)C2=O`, the “diameter of the inhibition zone (DIZ)” value in the experiment on Bacillus thuringiensis, with Staphylococcus aureus and in the experiment with Bacillus subtilis was “inactive” throughout. The IC50 in the experiment with MCF7 was 49.5 µM; in the experiment on NCI-H460, > 50 µM; with SF-268, > 50 µM.

With `CCCC/C=C/c1c(O)cc2c(c1O)C(=O)c1c(cc(OC)c(Cl)c1O)C2=O`, the “diameter of the inhibition zone (DIZ)” value with Bacillus thuringiensis, in the experiment with Staphylococcus aureus and in the experiment with Bacillus subtilis was “inactive” throughout. Moreover, the IC50 in the experiment with MCF7 is 24.4 µM; with NCI-H460, > 50 µM; in the experiment on SF-268, > 50 µM.

In the case of `CCCC/C=C/c1c(O)cc2c(c1O)C(=O)c1c(O)cc(O)cc1C2=O` [AVERYTHRIN], the “diameter of the inhibition zone (DIZ)” value in the experiment with Bacillus thuringiensis, in the experiment with Staphylococcus aureus and with Bacillus subtilis was “inactive” throughout. The values for the IC50 in the experiment on MCF7, in the experiment with NCI-H460 and in the experiment on SF-268 were 29.7 µM, > 50 µM and > 50 µM, respectively.

Turning to `CCCCC[C@H](OC)c1c(O)cc2c(c1O)C(=O)c1c(O)cc(O)cc1C2=O`, the “diameter of the inhibition zone (DIZ)” value in the experiment on Bacillus thuringiensis, in the experiment with Staphylococcus aureus and in the experiment on Bacillus subtilis was “inactive” throughout. The IC50 came to 35.3 µM in the experiment on MCF7, 44.2 µM in the experiment on NCI-H460 and 33.6 µM in the experiment on SF-268.

`CCCCC[C@H](O)c1c(O)cc2c(c1O)C(=O)c1c(O)cc(O)cc1C2=O`: the “diameter of the inhibition zone (DIZ)” value in the experiment with Bacillus thuringiensis, in the experiment on Staphylococcus aureus and in the experiment on Bacillus subtilis was “inactive” each time. Besides, the IC50 in the experiment with MCF7 is 45.5 µM; in the experiment with NCI-H460, > 50 µM; in the experiment with SF-268, > 50 µM.

As for `CCCCC[C@H](OC)c1c(O)cc2c(c1O)C(=O)c1c(cc(OC)c(Br)c1O)C2=O`, the “diameter of the inhibition zone (DIZ)” value in the experiment with Bacillus thuringiensis, in the experiment on Staphylococcus aureus and in the experiment with Bacillus subtilis was “inactive” each time. The IC50 in the experiment with MCF7, in the experiment with NCI-H460 and in the experiment with SF-268 was > 50 µM in each case.

In the case of `CCCC/C=C/c1c(O)cc2c(c1O)C(=O)c1c(cc(O)c(Cl)c1O)C2=O`, the “diameter of the inhibition zone (DIZ)” value in the experiment with Bacillus thuringiensis, in the experiment with Staphylococcus aureus and in the experiment with Bacillus subtilis was “inactive” each time. Also, the IC50 in the experiment with MCF7, in the experiment on NCI-H460 and in the experiment with SF-268 was > 50 µM throughout.

`CCCCC[C@H](OC)c1c(O)cc2c(c1O)C(=O)c1c(cc(OC)c(Cl)c1O)C2=O`: the “diameter of the inhibition zone (DIZ)” value with Bacillus thuringiensis, in the experiment with Staphylococcus aureus and in the experiment with Bacillus subtilis was “inactive” in each case. The IC50 with MCF7, with NCI-H460 and in the experiment with SF-268 was > 50 µM in each case.

With `CCCCC[C@H](OC)c1c(O)cc2c(c1O)C(=O)c1c(cc(O)c(Cl)c1O)C2=O`, the “diameter of the inhibition zone (DIZ)” value in the experiment with Bacillus thuringiensis, in the experiment with Staphylococcus aureus and in the experiment on Bacillus subtilis was “inactive” each time. Further, the IC50 was determined as 26.1 µM in the experiment on MCF7, 37.2 µM with NCI-H460 and 34.1 µM in the experiment with SF-268.

`CCCCC[C@H](O)c1c(O)cc2c(c1O)C(=O)c1c(cc(OC)c(Br)c1O)C2=O`: the “diameter of the inhibition zone (DIZ)” value in the experiment on Bacillus thuringiensis, with Staphylococcus aureus and in the experiment on Bacillus subtilis was “inactive” throughout. In addition, the values for the IC50 in the experiment on MCF7, in the experiment on NCI-H460 and in the experiment with SF-268 were 25.6 µM, 18.9 µM and 24.7 µM, respectively.

As for `CCCCC[C@H](OC)c1c(O)cc2c(c1O)C(=O)c1c(O)cc(OC)cc1C2=O`, the “diameter of the inhibition zone (DIZ)” value in the experiment on Bacillus thuringiensis, with Staphylococcus aureus and with Bacillus subtilis was “inactive” each time. In addition, the IC50 in the experiment with MCF7, in the experiment with NCI-H460 and in the experiment on SF-268 was > 50 µM each time.

The record behind these values is ChEMBL document CHEMBL2069264, “Halogenated anthraquinones from the marine-derived fungus Aspergillus sp. SCSIO F063” (J Nat Prod, 2012).
